Results from different studies.
≈ marks a conversion by molar mass, not a printed value.
Organism: Mycobacterium tuberculosis
Observed: microbial growth

Compound	technique	strain	time	endpoint	value
c1ccc(-c2cc(NCCC34CC5CC(CC(C5)C3)C4)n3cnnc3n2)nc1	–	H37RV	–	MIC	11 µM
CN(C)Cc1cc2[nH]c(=S)n(Cc3cccnc3)c(=O)c2cc1Cl	–	H37RV	–	MIC90	> 100 µM
CC(CNc1cc(-c2ccccn2)nc2nncn12)c1ccccc1 (centres unmarked)	–	H37RV	–	MIC	35 µM
Nc1c(C(=O)Nc2ccccc2C(F)(F)F)sc2nc(-c3ccccc3)cc(C(F)(F)F)c12	–	H37RV	–	IC50	> 100 µM
CO[C@H]1/C=C/O[C@@]2(C)Oc3c(C)c(O)c4c(O)c(c(/C=N/N5CCN(C)CC5)c(O)c4c3C2=O)NC(=O)/C(C)=C\C=C\[C@H](C)[C@H](O)[C@@H](C)[C@@H](O)[C@@H](C)[C@H](OC(C)=O)[C@@H]1C	–	H37RV	–	MIC50	0.06 µg/mL (≈ 0.0729 µM)
Cc1cccc(NC(=O)c2sc3nc(-c4ccco4)cc(C(F)(F)F)c3c2N)c1C	–	H37RV	–	IC50	> 100 µM
CCc1cc(=O)c2c(OCC3CO3)c3ccoc3c(OC)c2o1 (centres unmarked)	resazurin	H37RV	21 days	MIC	128 µg/mL
Nc1c(C(=O)Nc2cccnc2)sc2nc(-c3ccccc3)cc(C(F)(F)F)c12	–	H37RV	–	IC50	> 100 µM
CC(=O)c1cc(-c2ccoc2)ccc1OCCc1cccc(F)c1	–	–	–	IC50	0.26 µM
CCCCCCC#Cc1cncc(-c2nnc(SC[C@H]3O[C@@H](n4ccc(=O)[nH]c4=O)[C@H](O)[C@@H]3O)n2CCO)c1	resazurin	ERDMAN	–	IC50	196 µM
CC(=O)c1ccc(OCCc2cccc(F)c2)c(C(N)=O)c1	–	–	–	IC50	1.3 µM
CCCCCCC#Cc1cncc(-c2nnc(SCc3ccc(Cl)cc3)n2CCCN)c1	resazurin	ERDMAN	–	IC50	29 µM
Nc1c(C(=O)N2CCOCC2)sc2nc(-c3ccccc3)ccc12	–	H37RV	–	IC50	46 µM
CCCCCCC#Cc1cncc(-c2nnc(SCc3cc([N+](=O)[O-])cc([N+](=O)[O-])c3)n2CCO)c1	resazurin	ERDMAN	–	IC50	1.4 µM
CN(C)C(=O)OCc1cc2[nH]c(=S)n(Cc3cncnc3)c(=O)c2cc1Cl	–	H37RV	–	MIC90	> 100 µM
NCC[C@H](O)C(=O)N[C@@H]1C[C@H](N)[C@@H](O[C@H]2O[C@H](CN)[C@@H](O)[C@H](O)[C@H]2O)[C@H](O)[C@H]1O[C@H]1O[C@H](CO)[C@@H](O)[C@H](N)[C@H]1O	–	H37RV	–	MIC90	3.3 µg/mL
COCCNC(=O)c1sc2nc(-c3ccc(OC)cc3)cc(C(F)(F)F)c2c1N	–	H37RV	–	IC50	> 100 µM
CCc1cc(=O)c2c(OCC(O)CN3CCCCC3)c3ccoc3c(OC)c2o1 (centres unmarked)	resazurin	–	21 days	MIC	32 µg/mL
NNC(=O)c1ccncc1	–	H37RA	–	MIC90	0.34 µM

Compound	technique	strain	time	endpoint	value
Clc1ccc(CCNc2cc(C3CCCO3)nc3nncn23)cc1 (centres unmarked)	–	H37RV	–	MIC	73 µM
O=C(O)c1cc2[nH]c(=S)n(Cc3cccnc3)c(=O)c2cc1Cl	–	H37RV	–	MIC90	> 100 µM
FC(F)(F)c1ccc(CCNc2cc(-c3cccs3)nc3nncn23)cc1	–	H37RV	–	MIC	0.31 µM
O=c1c2cc(Cl)c(CO)cc2[nH]c(=S)n1Cc1cccnc1	–	H37RV	–	MIC90	3.6 µM
Cc1ccc(CCNc2cc(-c3nccs3)nc3nncn23)cc1	–	H37RV	–	MIC	32 µM
NC(=O)c1cncc(Cn2c(=S)[nH]c3ccc(Cl)cc3c2=O)c1	–	H37RV	–	MIC90	63 µM
Clc1cccc(CCOc2cc(-c3ccccn3)nc3ncnn23)c1	–	H37RV	–	MIC	> 100 µM
COc1ccc(-c2cc(C(F)(F)F)c3c(N)c(C(=O)N4CCCC4(C)C)sc3n2)cc1	–	H37RV	–	IC50	> 100 µM
Cc1ccc(-c2cc(NCCc3ccc(C(F)(F)F)cc3)n3cnnc3n2)o1	–	H37RV	–	IC90	0.37 µM
Cc1ccc(Cn2c(=S)[nH]c3ccc(Cl)cc3c2=O)cn1	–	H37RV	–	MIC90	> 25 µM
CCc1cc(=O)c2c(OCC(O)CN3CCC(C)CC3)c3ccoc3c(OC)c2o1 (centres unmarked)	resazurin	–	21 days	MIC	32 µg/mL
O=c1c2cc(Cl)ccc2[nH]c(=S)n1Cc1cncc(-c2nnn[nH]2)c1	–	H37RV	–	MIC90	> 100 µM
O=C(c1cc2ccc(-c3ccccc3)nc2s1)N1CCCC1	–	H37RV	5 days	IC90	> 100 µM
CCCCCCC#Cc1cncc(-c2nnc(SCc3cc([N+](=O)[O-])cc([N+](=O)[O-])c3)n2C2CCNCC2)c1	resazurin	ERDMAN	–	IC50	2.6 µM
c1ccc(-c2cc(Nc3ccc(N4CCOCC4)cc3)n3cnnc3n2)nc1	–	H37RV	–	MIC	> 100 µM
CCCCCCC#Cc1cncc(-c2nnc(SCc3cc(=O)[nH]c4ccccc34)n2C)c1	resazurin	ERDMAN	–	IC50	> 200 µM
NNC(=O)c1ccncc1	–	H37RV	–	MIC90	0.81 µg/mL
O=c1c2ccncc2[nH]c(=S)n1Cc1cccnc1	–	H37RV	–	MIC90	> 100 µM
Nc1c(C(=O)NCc2ccc(F)cc2)sc2ncccc12	–	H37RV	–	IC50	> 100 µM
